# Columns and labels:
# A549 [1] = assay: Induction of apoptosis in human A549 cells assessed as late apoptotic cells at 0.5 uM after 48 hrs by Annexin V-FITC/propidium iodide staining based flow cytometry (reference value: 0.637%); type: functional
# Method in brief: (§1)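 A549 seeded 4×10⁶ cells/well, dosed after 12 h with compound at various concentrations, harvested after 48 h. Resuspended in annexin-binding buffer, stained with Annexin V-FITC and propidium iodide for 15 min in the dark, analysed by flow cytometry; means of three separate experiments.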
# A549 [2] = assay: Induction of apoptosis in human A549 cells assessed as necrotic cells at 0.5 uM after 48 hrs by Annexin V-FITC/propidium iodide staining based flow cytometry (reference value: 0.135%); type: functional; method in brief: as §1
# A549 [3] = assay: Antiproliferative activity against human A549 cells assessed as growth inhibition at 8 uM after 72 hrs by CCK-8 assay relative to control; type: functional; settings: A549, 72 h, read-out: GI
# A549 [4] = assay: Cell cycle arrest in human A549 cells assessed as accumulation of cells at S phase at 1 uM after 48 hrs by propidium iodide staining-based flow cytometry (reference value: 12.83%); type: functional
# [5] = Volume of distribution at steady state n ICR mouse at 4 mg/kg, iv after 0.08 to 24 hrs by LC-MS/MS analysis; type: ADME, organism-based; settings: in vivo, read-out: Vdss
# Method in brief: (§2)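 Male ICR mice (29.7~37.4 g), single iv dose 4 mg/kg in DMSO:40% SBE-β-CD 20:80 (v/v). Retro-orbital blood at 0.08–24 h into EDTA-K2 tubes; plasma protein-precipitated with acetonitrile containing internal standards, analysed by LC-MS/MS; n=3 per time point; noncompartmental analysis.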
# Histone deacetylase 2 = Histone deacetylase 2 (Homo sapiens, UniProt Q92769); assay: Inhibition of recombinant human HDAC2 assessed as decrease in deacetylation of FLUOR DE LYS Green substrate preincubated for 10 mins followed by substrate addition and measured after 30 mins by fluorescence based assay
# [6] = biological target: Histone deacetylase 3/NCoR1 (Homo sapiens, UniProt O15379); assay: Inhibition of recombinant human HDAC3/NCOR1 assessed as decrease in deacetylation of FLUOR DE LYS SIRT1 substrate preincubated for 10 mins followed by substrate addition and measured after 30 mins by fluorescence based assay; type: protein-complex assay
# [7] = Toxicity against nude Balb/c mouse xenografted with human A549 cells assessed as no change in body weight at 25 mg/kg, ip administered twice per day for 21 days and measured every 3 days during compound dosing; type: organism-based; settings: in vivo
# Method in brief: (§3)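 Female BALB/c nude mice, 5–6 weeks, implanted s.c. in right axilla with 3×10⁶ A549 cells; randomized at ~95 mm³ tumor volume, 4 per group. Dosed ip 25 mg/kg twice daily for 21 days; vehicle controls got DMA & 5% Solutol HS-15 (5:95). Tumor size (V=length×width²/2) and body weight measured every 3 days; TGI from volume change relative to control.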
# HeLa = assay: Antiproliferative activity against human HeLa cells assessed as growth inhibition at 2 uM after 72 hrs by CCK-8 assay relative to control; type: functional; settings: read-out: GI
# A-375 [8] = assay: Antiproliferative activity against human A375 cells assessed as decrease in cell viability after 72 hrs by CCK-8 assay; type: functional, cell-based; settings: A-375, 72 h
# Method in brief: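 Cells grown to 70–85% confluence (A375, A549, HCT116 in RPMI1640; HeLa, SMMC7721 in DMEM; 10% FBS, 37 °C, 5% CO2), seeded 4000/well, dosed after 12 h across a concentration range, incubated 72 h, then CCK-8 for 1 h; absorbance at 450 nm. IC50 as mean ± SD of three separate experiments.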
# A549 [9] = assay: Induction of apoptosis in human A549 cells assessed as necrotic cells at 1 uM after 48 hrs by Annexin V-FITC/propidium iodide staining based flow cytometry (reference value: 0.135%); type: functional; method in brief: as §1
# A549 [10] = assay: Induction of apoptosis in human A549 cells assessed as early apoptotic cells at 2 uM after 48 hrs by Annexin V-FITC/propidium iodide staining based flow cytometry (reference value: 1.19%); type: functional; method in brief: as §1
# A549 [11] = assay: Induction of apoptosis in human A549 cells assessed as viable cells at 0.5 uM after 48 hrs by Annexin V-FITC/propidium iodide staining based flow cytometry (reference value: 98%); type: functional; settings: A549, 48 h, read-out: Activity; method in brief: as §1
# SMMC-7721 = assay: Antiproliferative activity against human SMMC7721 cells assessed as growth inhibition at 2 uM after 72 hrs by CCK-8 assay relative to control; type: functional; settings: SMMC-7721, 72 h, read-out: GI
# Histone deacetylase 1 = Histone deacetylase 1 (Homo sapiens, UniProt Q13547); assay: Inhibition of recombinant human His tagged HDAC1 expressed in baculovirus infected insect cells assessed as decrease in deacetylation of FLUOR DE LYS Green substrate preincubated for 10 mins followed by substrate addition and measured after 30 mins by fluorescence based assay
# A549 [12] = assay: Inhibition of colony formation in human A549 cells incubated for 10 to 14 days by crystal violet staining based assay; type: functional, cell-based
# Method in brief: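 A549 seeded 3000 cells/well, treated after 12 h at 0.5, 1 and 2 µM, grown 10–14 days, fixed in 4% paraformaldehyde for 15 min and stained with 0.1% crystal violet.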
# A549 [13] = assay: Antitumor activity against human A549 cells xenografted in Balb/c nude mouse assessed as tumor growth inhibition at 25 mg/kg, ip administered twice per day for 21 days relative to control; type: functional; settings: 504 h, read-out: TGI; method in brief: as §3
# A549 [14] = assay: Cell cycle arrest in human A549 cells assessed as accumulation of cells at S phase at 0.5 uM after 48 hrs by propidium iodide staining-based flow cytometry (reference value: 12.83%); type: functional
# A549 [15] = assay: Induction of apoptosis in human A549 cells assessed as viable cells at 1 uM after 48 hrs by Annexin V-FITC/propidium iodide staining based flow cytometry (reference value: 98%); type: functional; settings: A549, 48 h, read-out: Activity; method in brief: as §1
# [16] = Half life in ICR mouse at 4 mg/kg, iv after 0.08 to 24 hrs by LC-MS/MS analysis; type: ADME, organism-based; settings: in vivo; method in brief: as §2
# A549 [17] = assay: Induction of apoptosis in human A549 cells assessed as necrotic cells at 2 uM after 48 hrs by Annexin V-FITC/propidium iodide staining based flow cytometry (reference value: 0.135%); type: functional; method in brief: as §1
# NIH3T3 = assay: Cytotoxicity against mouse NIH/3T3 cells assessed as reduction in cell viability after 72 hrs by CCK-8 assay; type: cell-based; settings: NIH3T3, 72 h
# A549 [18] = assay: Induction of apoptosis in human A549 cells assessed as early apoptotic cells at 1 uM after 48 hrs by Annexin V-FITC/propidium iodide staining based flow cytometry (reference value: 1.19%); type: functional; method in brief: as §1
# A-375 [19] = assay: Antiproliferative activity against human A375 cells assessed as growth inhibition at 2 uM after 72 hrs by CCK-8 assay relative to control; type: functional; settings: A-375, 72 h, read-out: GI
# A549 [20] = assay: Cell cycle arrest in human A549 cells assessed as accumulation of cells at G0/G1 phase at 2 uM after 48 hrs by propidium iodide staining-based flow cytometry (reference value: 73.35%); type: functional
# A549 [21] = assay: Induction of apoptosis in human A549 cells after 48 hrs by Annexin V-FITC/propidium iodide staining based flow cytometry; type: functional, cell-based; method in brief: as §1
# A549 [22] = assay: Induction of apoptosis in human A549 cells assessed as late apoptotic cells at 2 uM after 48 hrs by Annexin V-FITC/propidium iodide staining based flow cytometry (reference value: 0.637%); type: functional; method in brief: as §1
# Sequence of Histone deacetylase 2 (Q92769 whole entry): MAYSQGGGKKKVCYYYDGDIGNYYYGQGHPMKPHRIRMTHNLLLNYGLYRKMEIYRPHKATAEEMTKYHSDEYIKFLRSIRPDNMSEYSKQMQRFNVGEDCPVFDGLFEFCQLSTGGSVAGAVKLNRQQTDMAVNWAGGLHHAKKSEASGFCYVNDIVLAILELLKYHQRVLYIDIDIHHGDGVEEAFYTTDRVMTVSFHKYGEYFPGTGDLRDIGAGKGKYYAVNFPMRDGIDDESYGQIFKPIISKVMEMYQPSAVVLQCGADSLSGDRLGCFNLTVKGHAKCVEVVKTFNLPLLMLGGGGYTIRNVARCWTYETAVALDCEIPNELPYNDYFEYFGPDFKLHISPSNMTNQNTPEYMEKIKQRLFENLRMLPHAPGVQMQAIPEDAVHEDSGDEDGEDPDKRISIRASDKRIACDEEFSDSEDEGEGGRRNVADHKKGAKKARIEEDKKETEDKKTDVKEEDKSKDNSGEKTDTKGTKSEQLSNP
# Sequence of Histone deacetylase 1 (Q13547 whole entry): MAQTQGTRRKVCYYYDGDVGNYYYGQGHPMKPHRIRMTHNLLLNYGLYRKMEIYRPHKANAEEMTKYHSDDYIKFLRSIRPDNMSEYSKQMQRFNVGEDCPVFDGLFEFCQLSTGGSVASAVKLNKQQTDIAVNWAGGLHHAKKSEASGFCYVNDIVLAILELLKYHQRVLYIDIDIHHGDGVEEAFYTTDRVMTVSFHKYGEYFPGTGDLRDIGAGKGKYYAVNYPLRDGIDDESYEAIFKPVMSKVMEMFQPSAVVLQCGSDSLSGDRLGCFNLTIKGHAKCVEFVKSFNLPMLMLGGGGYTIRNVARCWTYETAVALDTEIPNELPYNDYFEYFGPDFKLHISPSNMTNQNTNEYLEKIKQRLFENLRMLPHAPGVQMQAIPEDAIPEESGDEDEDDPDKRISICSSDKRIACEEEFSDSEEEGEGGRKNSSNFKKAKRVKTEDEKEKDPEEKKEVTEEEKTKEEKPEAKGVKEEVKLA
# Sequence of Histone deacetylase 3/NCoR1 (O15379 whole entry): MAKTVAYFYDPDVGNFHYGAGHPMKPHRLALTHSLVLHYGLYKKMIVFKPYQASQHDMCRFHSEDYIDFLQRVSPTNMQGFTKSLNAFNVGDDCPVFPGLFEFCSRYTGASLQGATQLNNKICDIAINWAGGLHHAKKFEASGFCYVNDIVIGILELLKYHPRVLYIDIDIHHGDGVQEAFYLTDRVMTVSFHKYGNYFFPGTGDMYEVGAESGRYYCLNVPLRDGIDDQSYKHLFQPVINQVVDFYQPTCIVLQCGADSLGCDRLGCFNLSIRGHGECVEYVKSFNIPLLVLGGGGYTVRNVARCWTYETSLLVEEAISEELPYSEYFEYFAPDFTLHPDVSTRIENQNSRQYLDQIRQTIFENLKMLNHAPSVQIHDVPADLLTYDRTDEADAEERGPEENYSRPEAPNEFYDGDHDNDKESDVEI
# Sequence of Histone deacetylase 3/NCoR1 (O75376 whole entry, further chain): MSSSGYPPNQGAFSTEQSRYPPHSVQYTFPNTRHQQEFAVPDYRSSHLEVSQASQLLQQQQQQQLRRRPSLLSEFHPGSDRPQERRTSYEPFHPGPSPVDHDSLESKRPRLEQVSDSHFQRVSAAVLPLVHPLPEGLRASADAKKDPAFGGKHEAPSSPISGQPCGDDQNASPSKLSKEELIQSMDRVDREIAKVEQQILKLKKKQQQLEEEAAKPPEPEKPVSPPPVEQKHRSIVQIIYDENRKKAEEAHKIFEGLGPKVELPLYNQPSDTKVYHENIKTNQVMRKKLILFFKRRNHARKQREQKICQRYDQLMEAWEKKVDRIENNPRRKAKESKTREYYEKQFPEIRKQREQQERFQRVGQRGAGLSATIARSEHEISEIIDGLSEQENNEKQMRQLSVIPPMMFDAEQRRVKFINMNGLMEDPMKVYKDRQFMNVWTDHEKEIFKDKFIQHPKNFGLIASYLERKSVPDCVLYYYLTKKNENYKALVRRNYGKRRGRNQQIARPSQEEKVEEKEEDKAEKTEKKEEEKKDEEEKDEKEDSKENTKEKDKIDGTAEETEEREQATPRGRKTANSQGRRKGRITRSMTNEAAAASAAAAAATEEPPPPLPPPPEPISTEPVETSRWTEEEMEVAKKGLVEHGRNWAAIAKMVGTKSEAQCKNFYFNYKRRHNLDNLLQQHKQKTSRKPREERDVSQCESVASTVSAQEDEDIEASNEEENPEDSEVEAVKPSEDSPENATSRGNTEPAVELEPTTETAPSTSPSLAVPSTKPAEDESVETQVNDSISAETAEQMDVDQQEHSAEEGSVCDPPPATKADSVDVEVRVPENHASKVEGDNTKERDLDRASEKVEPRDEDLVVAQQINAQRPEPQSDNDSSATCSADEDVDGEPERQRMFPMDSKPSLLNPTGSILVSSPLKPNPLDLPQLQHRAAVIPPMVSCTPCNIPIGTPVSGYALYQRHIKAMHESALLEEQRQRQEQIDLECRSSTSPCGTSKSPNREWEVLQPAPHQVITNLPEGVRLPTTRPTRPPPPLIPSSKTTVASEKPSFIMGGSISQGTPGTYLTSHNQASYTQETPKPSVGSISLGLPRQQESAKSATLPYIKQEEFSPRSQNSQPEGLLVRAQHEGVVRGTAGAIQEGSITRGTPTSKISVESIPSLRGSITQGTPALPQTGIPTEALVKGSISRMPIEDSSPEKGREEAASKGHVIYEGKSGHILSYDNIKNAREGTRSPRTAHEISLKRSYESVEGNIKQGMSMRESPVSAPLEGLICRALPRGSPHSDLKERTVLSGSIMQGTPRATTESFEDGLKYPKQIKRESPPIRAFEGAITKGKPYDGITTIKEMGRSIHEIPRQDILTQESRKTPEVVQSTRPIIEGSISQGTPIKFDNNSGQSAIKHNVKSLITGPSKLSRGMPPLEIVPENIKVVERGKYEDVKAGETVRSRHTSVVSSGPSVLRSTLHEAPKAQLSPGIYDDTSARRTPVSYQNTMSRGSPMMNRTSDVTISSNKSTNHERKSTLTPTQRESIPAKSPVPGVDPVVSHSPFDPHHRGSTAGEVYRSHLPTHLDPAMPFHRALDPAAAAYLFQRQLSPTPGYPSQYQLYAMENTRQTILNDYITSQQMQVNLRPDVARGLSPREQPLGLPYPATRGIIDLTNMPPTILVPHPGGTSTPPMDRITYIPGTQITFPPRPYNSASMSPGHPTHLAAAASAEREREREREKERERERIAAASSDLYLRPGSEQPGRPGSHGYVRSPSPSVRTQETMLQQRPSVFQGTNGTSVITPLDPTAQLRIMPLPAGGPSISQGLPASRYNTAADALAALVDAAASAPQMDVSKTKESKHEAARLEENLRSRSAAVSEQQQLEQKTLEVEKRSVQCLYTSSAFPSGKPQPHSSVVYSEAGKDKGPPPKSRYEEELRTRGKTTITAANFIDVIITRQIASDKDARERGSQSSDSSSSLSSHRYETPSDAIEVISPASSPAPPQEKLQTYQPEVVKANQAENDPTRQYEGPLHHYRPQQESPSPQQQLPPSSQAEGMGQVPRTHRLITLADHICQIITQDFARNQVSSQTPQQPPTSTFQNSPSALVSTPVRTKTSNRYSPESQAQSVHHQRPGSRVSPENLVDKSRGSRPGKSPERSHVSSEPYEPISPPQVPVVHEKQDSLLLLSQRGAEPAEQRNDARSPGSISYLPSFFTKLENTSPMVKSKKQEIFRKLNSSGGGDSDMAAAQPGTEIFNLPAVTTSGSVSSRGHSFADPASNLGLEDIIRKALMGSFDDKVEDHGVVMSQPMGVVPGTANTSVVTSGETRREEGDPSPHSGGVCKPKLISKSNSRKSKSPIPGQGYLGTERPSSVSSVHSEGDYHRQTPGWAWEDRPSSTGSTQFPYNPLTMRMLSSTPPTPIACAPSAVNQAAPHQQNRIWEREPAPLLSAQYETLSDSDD
Vd [5] [L/kg],IC50 (Histone deacetylase 2) [nM],IC50 [6] [nM],IC50 (A-375 [8]) [nM],IC50 (Histone deacetylase 1) [nM],half-life [16] [h],SMILES,Activity (A549 [1]) [%],Activity (A549 [2]) [%],inhibition of growth at 8 µM (A549 [3]) [%],Activity (A549 [4]) [%],Activity [7],inhibition of growth at 2 µM (HeLa) [%],Activity (A549 [9]) [%],Activity (A549 [10]) [%],viability at 0.5 µM (A549 [11]) [%],inhibition of growth at 2 µM (SMMC-7721) [%],inhibition (A549 [12]),inhibition in vivo at 25 mg/kg (A549 [13]) [%],Activity (A549 [14]) [%],viability at 1 µM (A549 [15]) [%],also measured
3.46,144,215,2420,71,2.59,CCc1ccc(SCc2ccc(C(=O)Nc3ccccc3N)cc2)cc1,7.08,1.14,91.4,9.74,Non-Toxic,30.8,8.44,6.55,80.8,25.7,Dose-dependent effect,62.7,12.56,70.4,Activity (A549 [17]): 13.2%; IC50 (NIH3T3): 3660 nM; Activity (A549 [18]): 6.52%; inhibition of growth at 2 µM (A-375 [19]): 19.6%; Activity (A549 [20]): 24%; Activity (A549 [21]): Dose-dependent effect; Activity (A549 [22]): 16.7%
1.74,205,136,3010,16,2.24,COc1ccc(SCc2ccc(C(=O)Nc3ccccc3N)cc2)cc1,15,13.8,70.7,20.63,Non-Toxic,35,1.5,5.65,66,33.1,Dose-dependent effect,57.9,17.55,67.9,Activity (A549 [17]): 20.3%; IC50 (NIH3T3): 4040 nM; Activity (A549 [18]): 19.8%; inhibition of growth at 2 µM (A-375 [19]): 10.2%; Activity (A549 [20]): 39.3%; Activity (A549 [21]): Dose-dependent effect; Activity (A549 [22]): 26.6%

# — ChEMBL document CHEMBL4396885, “Thioether-based 2-aminobenzamide derivatives: Novel HDAC inhibitors with potent in vitro and in vivo antitumor activity” (Eur J Med Chem, 2019)
